Published values gathered from unrelated publications.
Lines come from different studies, so protocols differ.

Compound	test	system	conditions	measurement	value
CC(=O)Nc1nnc(N2CCN([C@@H](C)c3ccc4c(c3)OCO4)CC2)s1	–	monkey, plasma	1 µM	fraction unbound	0.068
c1ccc(-c2nc(NCc3nc4ccccc4o3)c3ccccc3n2)nc1	metabolic stability	mouse, liver microsomes	–	microsomal CLint	119 µL/min/mg
Cc1cc(Cl)c(Cl)cc1NC(=O)c1ccc(N2CCNCC2)nc1	metabolic stability	CD-1 mouse, liver microsomes	1 µM, 1 h, pH 7.4	scaled CLint	47 mL/min/kg
O=C(CCCCCCC(=O)Nc1ccccc1)NO	–	cat, serum	oral, 250 mg/m², single dose	Cmax	39 ng/mL
C#Cc1cccc(Nc2ncnc3cc(OCCOC)c(OCCOC)cc23)c1	–	male Sprague-Dawley rat, plasma	oral, 12 mg/kg, single dose	Vd/F	4.3 L/kg
Oc1c(Br)cc(Cl)c2cccnc12	–	Sprague-Dawley rat, plasma	subcutaneous, 10 mg/kg	Vd/F	15.1 L/kg
O=C(O)C1CCN(c2nc(-c3ccccn3)nc3ccccc23)C1 (stereo not shown)	metabolic stability	mouse, liver microsomes	–	microsomal CLint	< 1 µL/min/mg
CNCc1cc(-c2ccccc2F)n(S(=O)(=O)c2cccnc2)c1	–	Sprague-Dawley rat, plasma	oral, 10 mg/kg	Vd/F	32.2 L/kg
Cc1ccc(-c2nc3ccccc3o2)cc1NC(=O)c1cc([N+](=O)[O-])c(N2CCNCC2)cc1Cl	metabolic stability	CD-1 mouse, liver microsomes	1 µM, 1 h, pH 7.4	scaled CLint	12 mL/min/kg
c1ccc(-c2nc(N3CCc4cccnc4C3)c3ccccc3n2)nc1	metabolic stability	mouse, liver microsomes	–	microsomal CLint	520 µL/min/mg
